Entries after “also recorded” stand apart in the source; their conditions may differ.
Experiments:
rat OR-I7 = conditions: cited from earlier work; for Function at rodent OR-I7 (agonist or antagonist), in words: rat OR-I7, earlier study; for IC50: read-out: IC50 (antagonist, estimated)
rat ORs = conditions: cited from earlier work
mouse OR-I7 [1] = molecular target: T1, mouse OR-I7 (Mus musculus, UniProt Q9QWU6); test: Hana3A GloSensor cAMP assay, inhibition of response to co-applied 5 µM octanal; assay type: cell-based; conditions: for Relative antagonist potency within the series, in words: side-by-side comparison, Figs. 3 and 4
T1 sequence (Q9QWU6 1-327): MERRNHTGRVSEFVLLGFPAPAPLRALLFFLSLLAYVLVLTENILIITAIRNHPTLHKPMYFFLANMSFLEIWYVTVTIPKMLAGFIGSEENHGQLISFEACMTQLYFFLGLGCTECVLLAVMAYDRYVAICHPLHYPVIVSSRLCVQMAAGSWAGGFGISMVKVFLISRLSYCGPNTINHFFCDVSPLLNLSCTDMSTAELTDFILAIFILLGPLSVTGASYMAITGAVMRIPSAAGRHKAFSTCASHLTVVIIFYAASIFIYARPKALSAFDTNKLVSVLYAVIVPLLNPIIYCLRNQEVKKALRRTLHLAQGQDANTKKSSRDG

mouse OR-I7 [2] = molecular target: T1, mouse OR-I7; test: Hana3A GloSensor cAMP assay, compounds applied alone; assay type: cell-based; conditions: compound applied alone to Hana3A cells expressing mouse OR-I7
Procedure, shortened: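 Hana3A cells were co-transfected with Rho-tagged mouse OR-I7 (80 ng/well), RTP1S, M3-R and pGloSensor-22F (10 ng/well each). At 18–24 h they were loaded with 2% GloSensor reagent for 2 h. Test compound was applied alone over a concentration range, and luminescence was read every 90 s for 24 min. Signal at 3–7.5 min was summed, baselined and normalized to octanal. Six replicates per plate, mean ± SEM.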

CCCCCCC=O [heptanal]
Function at rodent OR-I7 (agonist or antagonist), in words (rat OR-I7): regained their ability to function as agonists

CC(C)=CCC[C@@H](C)CC=O (racemic) [citronellal]
Agonist activity at rat OR-I7 compared with octanal, in words (rat OR-I7; rat OR-I7): almost as good a rat OR-I7 agonist as octanal

CCCCCCCC=O [Compound 1, octanal]
Number of rat ORs activated (rat ORs): 33–55 | Function at rodent OR-I7 (agonist or antagonist), in words (rat OR-I7): agonists

CCC(CC)(CC)CC=O [Compound 8]
Relative antagonist potency within the series, in words (mouse OR-I7 [1]; 5 µM octanal): progressively decreased potency

CCC1(CC=O)CCCCC1 [Compound 11]
Relative antagonist potency within the series, in words (mouse OR-I7 [1]; 5 µM octanal): unfavorable

O=CCC1CCCCC1 [Compound 2, cyclohexylethanal]
Response to octanal with co-applied compound (antagonism), in words (mouse OR-I7 [1]; increasing concentrations co-applied with constant 5 µM octanal): reduced in a dose-dependent manner | Function at rodent OR-I7 (agonist or antagonist), in words (rat OR-I7): antagonists | IC50 (rat OR-I7; rat OR-I7): 37 µM | Activation of mouse OR-I7 (agonist activity), in words (mouse OR-I7 [2]): not a mouse OR-I7 agonist

O=CCC12CC3CC(CC(C3)C1)C2 [Compound 12]
Antagonist potency weaker than compound 9 (mouse OR-I7 [1]; from estimated IC50s, 5 µM octanal, Fig. 4): 3 fold

CCC1CCC(CC=O)CC1 (stereo not shown) [Compound 4, (4-ethylcyclohexyl)ethanal]
Function at rodent OR-I7 (agonist or antagonist), in words (rat OR-I7): agonists

CCC(C)CC=O (stereo not shown) [Compound 5]
Increase in antagonist potency relative to pentanal (mouse OR-I7 [1]; from estimated IC50s, 5 µM octanal, Fig. 3): 5 fold

CC1(CC=O)CCCCC1 [Compound 10]
Relative antagonist potency within the series, in words (mouse OR-I7 [1]; 5 µM octanal): unfavorable

CCCCC=O [Compound 3, Pentanal]
Function at rodent OR-I7 (agonist or antagonist), in words (rat OR-I7): weak rat OR-I7 antagonist; also recorded: antagonists | IC50 (rat OR-I7; rat OR-I7): 460 µM

From article PMC6067823 (Organic & biomolecular chemistry, 2018)
